Source: ChEMBL document CHEMBL1138356, “Design and synthesis of human immunodeficiency virus entry inhibitors: sulfonamide as an isostere for the alpha-ketoamide group” (J Med Chem, 2007)

Experiments:
[1] = Cytotoxicity against human U87 cells expressing CD4 and CXCR4; assay type: cell-based, U-87MG ATCC
[2] = test system: Human immunodeficiency virus 1; assay: Antiviral activity against HIV1 pseudovirus in U87 cells expressing CD4 and CCR5 after 72 hrs by M33 pseudotyped assay; assay type: functional, organism-based, U-87MG ATCC; conditions: Human immunodeficiency virus 1, U-87 MG
Method in brief: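 M33 pseudotyped viral attachment assay giving IC50 values. Specificity for HIV was judged by counter-screening against AMLV-pseudotyped virus at concentrations above 100× the M33 IC50.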

Compound | IC50 [2] [µM] | CC50 [1] [µM]
COc1cccc2[nH]cc(S(=O)(=O)N3CCN(C(=O)c4ccccc4)C[C@H]3C)c12 | 4.2 | > 40
C[C@@H]1CN(C(=O)c2ccccc2)CCN1S(=O)(=O)c1c[nH]c2ncccc12 | 0.86 | > 40
COC(=O)[C@@H]1CN(C(=O)c2ccccc2)CCN1S(=O)(=O)c1c[nH]c2ncccc12 | > 20 | > 40
C[C@@H]1CN(S(=O)(=O)c2c[nH]c3ncccc23)CCN1C(=O)c1ccccc1 | 13 | > 40
C[C@@H]1CN(C(=O)c2ccccc2)CCN1S(=O)(=O)c1c[nH]c2c(C#N)cc(F)cc12 | 10 | > 40
C[C@H]1CN(S(=O)(=O)c2c[nH]c3ncccc23)CCN1C(=O)c1ccccc1 | > 20 | > 40
C[C@@H]1CN(C(=O)c2ccccc2)CCN1S(=O)(=O)c1c[nH]c2c(-n3nccn3)ncc(F)c12 | 0.62 | > 40
CC[C@@H]1CN(C(=O)c2ccccc2)CCN1S(=O)(=O)c1c[nH]c2ncccc12 | 16 | > 40
C[C@@H]1CN(C(=O)c2cc3ccccc3o2)CCN1S(=O)(=O)c1c[nH]c2ncccc12 | 3 | > 40
C[C@@H]1CN(C(=O)c2ccccn2)CCN1S(=O)(=O)c1c[nH]c2ncccc12 | 3.3 | > 40
C[C@H]1CN(C(=O)c2ccccc2)CCN1S(=O)(=O)c1c[nH]c2ncccc12 | > 20 | > 40
C[C@@H]1CN(C(=O)c2cccc(Cl)c2)CCN1S(=O)(=O)c1c[nH]c2ncccc12 | 8.4 | > 40
C[C@@H]1CN(C(=O)c2cnccn2)CCN1S(=O)(=O)c1c[nH]c2ncccc12 | 9.1 | > 40
Cc1ccc(C(=O)N2CCN(S(=O)(=O)c3c[nH]c4ncccc34)[C@H](C)C2)s1 | 2.3 | > 40
CC1(C)CN(C(=O)c2ccccc2)CCN1S(=O)(=O)c1c[nH]c2ncccc12 | > 20 | > 40
NC(=O)[C@@H]1CN(C(=O)c2ccccc2)CCN1S(=O)(=O)c1c[nH]c2ncccc12 | > 20 | > 40
NC(=O)[C@H]1CN(C(=O)c2ccccc2)CCN1S(=O)(=O)c1c[nH]c2ncccc12 | > 20 | > 40
C[C@@H]1CN(C(=O)c2ccccc2)CCN1S(=O)(=O)c1c[nH]c2c(F)c(F)c(F)c(F)c12 | 4.7 | > 40
O=C(c1ccccc1)N1CCN(S(=O)(=O)c2c[nH]c3ncccc23)CC1 | 22 | > 40
C[C@@H]1CN(C(=O)c2ccccc2)CCN1S(=O)(=O)c1c[nH]c2ccc(F)cc12 | 3.6 | > 40
C[C@@H]1CN(C(=O)c2ccccc2)CCN1S(=O)(=O)c1c[nH]c2ccc(C#N)cc12 | > 20 | > 40
COc1cc2c(S(=O)(=O)N3CCN(C(=O)c4ccccc4)C[C@H]3C)c[nH]c2cn1 | 9.2 | > 40
Cc1csc(C(=O)N2CCN(S(=O)(=O)c3c[nH]c4ncccc34)[C@H](C)C2)c1 | 1.9 | > 40
C[C@@H]1CN(C(=O)c2ccn(C)n2)CCN1S(=O)(=O)c1c[nH]c2ncccc12 | 2.4 | > 40
COCc1cn(-c2ncc(F)c3c(S(=O)(=O)N4CCN(C(=O)c5ccccc5)CC4C)c[nH]c23)nn1 (racemic) | 0.58 | > 40
CC1CN(C(=O)c2ccccc2)CCN1S(=O)(=O)c1c[nH]c2c(-n3cc(CN(C)C)nn3)nccc12 (racemic) | 1.1 | > 40
Cc1cn(-c2nccc3c(S(=O)(=O)N4CCN(C(=O)c5ccccc5)CC4C)c[nH]c23)nn1 (racemic) | 0.86 | > 40
CC1CN(C(=O)c2ccccc2)CCN1S(=O)(=O)c1c[nH]c2c(-c3cccnc3)nccc12 (racemic) | 0.64 | > 40
CC1CN(C(=O)c2ccccc2)CCN1S(=O)(=O)c1c[nH]c2c(-c3ncon3)nccc12 (racemic) | 1.24 | > 40

Molecules with a lower IC50 [2], results first:

IC50 [2] [µM] | Compound | CC50 [1] [µM]
0.15 | C[C@@H]1CN(C(=O)c2ccccc2)CCN1S(=O)(=O)c1c[nH]c2c(-n3ccnn3)ccc(F)c12 | > 40
0.25 | C[C@@H]1CN(C(=O)c2ccccc2)CCN1S(=O)(=O)c1c[nH]c2c(-n3cc(CO)nn3)nccc12 | > 40
0.43 | C[C@@H]1CN(C(=O)c2ccccc2)CCN1S(=O)(=O)c1c[nH]c2ccccc12 | > 40
0.026 | COc1ncc(OC)c2c(C(=O)C(=O)N3CCN(C(=O)c4ccccc4)CC3)c[nH]c12 | > 40
0.2 | C[C@@H]1CN(C(=O)c2ccccc2)CCN1S(=O)(=O)c1c[nH]c2c(-n3nccn3)ccc(F)c12 | > 40
0.5 | C[C@@H]1CN(C(=O)c2ccccc2)CCN1S(=O)(=O)c1c[nH]c2c(-n3cncn3)ccc(F)c12 | > 40
0.08 | C[C@@H]1CN(C(=O)c2ccccc2)CCN1S(=O)(=O)c1c[nH]c2c(-n3ccnc3)nccc12 | > 40
0.036 | C[C@@H]1CN(C(=O)c2ccccc2)CCN1S(=O)(=O)c1c[nH]c2c(-n3ccnc3)ncc(F)c12 | > 40
0.007 | C[C@@H]1CN(C(=O)c2ccccc2)CCN1S(=O)(=O)c1c[nH]c2c(-n3ccnn3)ncc(F)c12 | > 40
0.52 | C[C@@H]1CN(C(=O)c2csc(N)n2)CCN1S(=O)(=O)c1c[nH]c2ncccc12 | > 40
0.42 | C[C@@H]1CN(C(=O)c2csc(Br)n2)CCN1S(=O)(=O)c1c[nH]c2ncccc12 | > 40
0.027 | C[C@@H]1CN(C(=O)c2ccccc2)CCN1S(=O)(=O)c1c[nH]c2c(-n3ccnn3)nccc12 | > 40
0.2 | C[C@@H]1CN(C(=O)c2ccccc2)CCN1S(=O)(=O)c1c[nH]c2cccc(F)c12 | > 40
0.37 | C[C@@H]1CN(C(=O)c2ccccc2)CCN1S(=O)(=O)c1c[nH]c2c(F)ccc(F)c12 | > 40
0.15 | C[C@@H]1CN(C(=O)c2ccccc2)CCN1S(=O)(=O)c1c[nH]c2c(-n3cncn3)nccc12 | > 40
0.52 | O=C(C(=O)N1CCN(C(=O)c2ccccc2)CC1)c1c[nH]c2ncccc12 | > 40
0.005 | COc1ncc(OC)c2c(C(=O)C(=O)N3CCN(C(=O)c4ccccc4)C[C@H]3C)c[nH]c12 | > 40
0.24 | C[C@@H]1CN(C(=O)c2ccccc2)CCN1S(=O)(=O)c1c[nH]c2c(-n3cc(CF)nn3)nccc12 | > 40
0.03 | C[C@@H]1CN(C(=O)c2ccccc2)CCN1C(=O)C(=O)c1c[nH]c2ncccc12 | > 40
0.14 | CC1CN(C(=O)c2ccccc2)CCN1S(=O)(=O)c1c[nH]c2c(-c3cc[nH]n3)nccc12 (racemic) | > 40
0.5 | CC1CN(C(=O)c2ccccc2)CCN1S(=O)(=O)c1c[nH]c2c(-c3nccs3)nccc12 (racemic) | > 40
0.08 | CC1CN(C(=O)c2ccccc2)CCN1S(=O)(=O)c1c[nH]c2c(-n3cncn3)ncc(F)c12 (racemic) | > 40
0.5 | CC1CN(C(=O)c2ccccc2)CCN1S(=O)(=O)c1c[nH]c2c(-c3ccnc(N)n3)nccc12 (racemic) | > 40
